Laboratory results: ChEMBL document CHEMBL4138242, “Synthesis and antibacterial evaluation of novel cationic chalcone derivatives possessing broad spectrum antibacterial activity” (Eur J Med Chem, 2018)

Columns and labels:
Staphylococcus aureus = assay: Antibacterial activity against Staphylococcus aureus ATCC 29213 after 16 to 20 hrs by broth microdilution method; type: functional
In short: (§1)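 Broth microdilution per CLSI. Bacteria grown 4-6 h (about 10⁸ CFU/mL), then diluted to about 10⁶ CFU/mL. Medium: Mueller-Hinton broth, except Luria-Bertani broth for E. coli. Compounds in sterile water, twofold series 256-0.5 µg/mL, mixed 1:1 with inoculum, 37 °C for 16-20 h. MIC is the lowest concentration without visible growth. Duplicate wells; experiment repeated at least twice.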

Enterococcus faecalis = assay: Antibacterial activity against Enterococcus faecalis ATCC 29212 after 16 to 20 hrs by broth microdilution method; type: functional; in short: as §1
Escherichia coli = assay: Antibacterial activity against Escherichia coli ATCC 25922 after 16 to 20 hrs by broth microdilution method; type: functional; in short: as §1
Salmonella enterica = assay: Antibacterial activity against Salmonella enterica ATCC 13076 after 16 to 20 hrs by broth microdilution method; type: functional; in short: as §1
[1] = Hemolytic activity in sheep RBC after 1 hr; type: ADME, cell-based, Ovis aries, Erythrocyte; settings: sheep red blood cells (erythrocytes)
In short: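 Sheep red blood cells (150 µL suspension) mixed with 50 µL of compound dilutions (5120-10 µg/mL), 1 h at 37 °C, then centrifuged. Supernatant read at 540 nm. Percent hemolysis calculated relative to RBC-only control (0%) and 0.1% Triton X-100 (100%).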

Row | SMILES | MIC (Staphylococcus aureus) | MIC (Enterococcus faecalis) | MIC (Escherichia coli) | MIC (Salmonella enterica) | HC50 at 1 h [1]
1 | CCCCCCCC[N+](C)(C)CC(=O)Nc1ccc(C(=O)/C=C/c2cc([N+](=O)[O-])ccc2OCC)cc1.[Cl-] | 8 µg/mL | 2 µg/mL | > 128 µg/mL | > 128 µg/mL | 102 µg/mL
2 | CCCCCCCC[N+](C)(C)CC(=O)Nc1ccc(C(=O)/C=C/c2c(F)cccc2F)cc1.[Cl-] | 32 µg/mL | 32 µg/mL | 128 µg/mL | 128 µg/mL | 50 µg/mL
3 | CCCCCCCC[N+](C)(C)CC(=O)Nc1cccc(C(=O)/C=C/c2cccs2)c1.[Cl-] | 2 µg/mL | 4 µg/mL | 16 µg/mL | 16 µg/mL | 249 µg/mL
4 | CCCCCCCC[N+](C)(C)CC(=O)Nc1ccc(C(=O)/C=C/c2cccc(F)c2)cc1.[Cl-] | 32 µg/mL | 64 µg/mL | > 128 µg/mL | > 128 µg/mL | 68 µg/mL
5 | CCCCCCCC[N+](C)(C)CC(=O)Nc1ccc(C(=O)/C=C/c2ccncc2)cc1.[Cl-] | 4 µg/mL | 8 µg/mL | 16 µg/mL | 32 µg/mL | 200 µg/mL
